# Measured values published in PMC7391373 (ACS Omega, 2020).
# What was measured:
# [1] = tested on: RAW 264.7 murine macrophage cells; assay: determination of nitric oxide; format: cell-based
# [2] = tested on: P. falciparum 3D7 (chloroquine-sensitive); assay: schizont maturation inhibition assay, 3D7 strain; format: cell-based, Plasmodium falciparum
# Method in brief: (§1)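 P. falciparum (3D7 chloroquine-sensitive; RKL-9 chloroquine-resistant) was cultured in A+ human erythrocytes in RPMI-1640 with 10% human AB+ serum. Ring-synchronized parasites (2–3% parasitemia, 1.8% final haematocrit) were exposed in duplicate to test compound at 1–16 μg/mL for 48 h at 37 °C, 5% CO2. Positive controls were chloroquine 10 μM and artesunate 2 μM. Schizont inhibition versus controls was scored on Giemsa smears. SI was calculated as CC50 (HeLa/fibroblasts) divided by IC50.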
# [3] = biochemical assays, liver and kidney function tests; format: in vivo, Mus musculus
# Method in brief: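 In P. berghei-infected Laca mice (oral dosing once daily D0–D3), blood was collected from the tail vein on day 10 and from survivors on day 28. Serum ALP, SGOT, SGPT and bilirubin (liver) and urea and creatinine (kidney) were measured with commercial diagnostic kits. Data are mean ± SD, five mice per group.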
# [4] = acute toxicity; oral administration; cited from earlier work
# [5] = tested on: P. falciparum RKL-9 (chloroquine-resistant); assay: schizont maturation inhibition assay, RKL-9 strain; format: cell-based, Plasmodium falciparum
# Method in brief: as §1
# [6] = in vitro cytotoxicity, MTT assay, dermal fibroblasts; format: cell-based; conditions: human, primary culture of normal human dermal fibroblasts
# Method in brief: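 HeLa cells and primary normal human dermal fibroblasts (fibroblasts used within seven passages) were kept in DMEM with 10% fetal calf serum and 2 mM glutamine at 37 °C, 5% CO2. Cells were seeded at 5000–10 000 per well; after 24 h they received test compound (10–640 μg) in duplicate for 48 h. MTT (1 mg/mL stock) was added for 1 h, formazan was dissolved in DMSO, and OD was read at 450 nm.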
# [7] = tested on: Plasmodium berghei (NK-65); assay: in vivo suppressive activity, Peter's 4 day test; conditions: for chemosuppression (%), day 5 / parasitemia (%), day 5 / mean survival time (MST): mice; for parasitemia (%), day 28: surviving mice
# Method in brief: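 Peters 4-day suppressive test in Laca Swiss albino mice (6–8 weeks, 25 ± 2 g), five per group. On D0, mice received 1 × 10^6 P. berghei NK-65-infected erythrocytes i.p. Dosing began 1 h post-inoculation, oral, once daily D0–D3 (0.2 mL). Giemsa tail smears were taken 24 h after the last dose. Chemosuppression was calculated from mean parasitemia relative to infected controls. Survival and parasitemia were followed to day 28.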
# [8] = monotherapy 10 mg/kg oral OD D0–D3
# [9] = monotherapy 20 mg/kg oral OD D0–D3
# [10] = monotherapy 50 mg/kg oral OD D0–D3
# [11] = monotherapy 100 mg/kg oral OD D0–D3
# [12] = monotherapy 4 mg/kg oral OD D0–D3
compound,measurement,setting,value
"COC(=O)[C@@H]1Cc2c([nH]c3ccccc23)[C@@H](c2ccc3c(c2)OCO3)N1 [9a, (1R,3S)-methyl 1-(benzo[d][1,3]dioxol-5-yl)-2,3,4,9-tetrahydro-1H-pyrido[3,4-b]indole-3-carboxylate]",nitrite production from macrophages,[1]; 100 μg/mL,comparable to the normal cells
same,selectivity index (SI),[2]; CC50 / IC50 on 3D7,> 10
same,IC50,"[2]; Plasmodium falciparum, 3D7, 48 h, 3D7 strain, 48 h",< 1 µg/mL
same,inhibition at 1 µg/mL,"[2]; Plasmodium falciparum, 3D7, read-out: inhibition (schizont maturation)",> 75%
same,"levels of renal function biomarkers (creatinine, urea)",[3]; monotherapy 100 mg/kg,within the normal range
same,"levels of ALP, SGOT, SGPT, and bilirubin","[3]; monotherapy 50 and 100 mg/kg, day 10 and day 28",within normal range
same,LD50,[4],> 4000 mg/kg
same,selectivity index (SI),[5]; CC50 / IC50 on RKL-9,> 10
same,IC50,"[5]; Plasmodium falciparum, 48 h, RKL-9 strain",< 1 µg/mL
same,inhibition at 1 µg/mL,"[5]; Plasmodium falciparum, read-out: inhibition (schizont maturation)",> 75%
same,"viability at 48 h, 640 μg/mL",[6],56.5 ± 5.07%
same,"chemosuppression (%), day 5",[7]; [8],40.49%
same,"parasitemia (%), day 5",[7]; [8],17.31 ± 2.40 (n = 5) %
same,"chemosuppression (%), day 5",[7]; [9],46.82%
same,"parasitemia (%), day 5",[7]; [9],15.47 ± 2.69 (n = 5) %
same,"chemosuppression (%), day 5",[7]; [10],64.76%
same,"parasitemia (%), day 5",[7]; [10],10.25 ± 4.93 (n = 5) %
same,"parasitemia (%), day 28",[7]; [10],3.43 ± 0.51 (n = 2) %
same,mean survival time (MST),[7]; monotherapy 50 mg/kg,21.8 ± 6.09 days
same,"chemosuppression (%), day 5",[7]; [11],91.19%
same,"parasitemia (%), day 5",[7]; [11],2.56 ± 1.71 (n = 5) %
same,"parasitemia (%), day 28",[7]; [11],2.41 ± 0.97 (n = 3) %
same,mean survival time (MST),[7]; monotherapy 100 mg/kg,22.6 ± 7.79 days
"C[C@H]1[C@H](OC(=O)CCC(=O)O)O[C@@H]2O[C@@]3(C)CC[C@H]4[C@H](C)CC[C@@H]1[C@@]24OO3 [artesunate, reference compound]",nitrite production from macrophages,[1]; 2 μM,comparable to the normal cells
same,inhibition at 2 µM,"[2]; Plasmodium falciparum, 3D7",100%
same,inhibition at 2 µM,[5]; Plasmodium falciparum,100%
same,"chemosuppression (%), day 5",[7]; [12],94.01%
same,"parasitemia (%), day 5",[7]; [12],1.74 ± 0.83 (n = 5) %
same,mean survival time (MST),[7]; monotherapy 4 mg/kg,18.6 ± 2.19 days
same,"chemosuppression (%), day 5",[7]; [10],99.89%
same,"parasitemia (%), day 5",[7]; [10],0.03 ± 0.01 (n = 5) %
same,"parasitemia (%), day 28",[7]; [10],0 ± 0 (n = 2) %
same,mean survival time (MST),[7]; monotherapy 50 mg/kg,22.4 ± 5.77 days
"CCN(CC)CCCC(C)Nc1ccnc2cc(Cl)ccc12 (centres unmarked) [chloroquine, reference compound]",inhibition at 10 µM,"[2]; Plasmodium falciparum, 3D7",96.8%
same,inhibition at 10 µM,[5]; Plasmodium falciparum,96.8%
same,"chemosuppression (%), day 5",[7]; [8],94.22%
same,"parasitemia (%), day 5",[7]; [8],1.68 ± 1.06 (n = 5) %
same,"parasitemia (%), day 28",[7]; [8],0 ± 0 (n = 5) %
